Test results: ChEMBL document CHEMBL3259684, “Dual inhibition of the α-glucosidase and butyrylcholinesterase studied by molecular field topology analysis” (Eur J Med Chem, 2014)

Columns and labels:
Cholinesterase = Cholinesterase (Homo sapiens, UniProt P06276); assay: Inhibition of BChE (unknown origin) using BCh iodide as substrate preincubated for 15 mins prior to substrate addition measured after 10 mins by Ellman's method
[1] = Inhibition of yeast alpha-glucosidase type 3 using p-nitrophenyl-alpha-D-glucopyranoside as substrate preincubated with substrate for 5 mins prior to enzyme challenge for 30 mins by absorbance analysis; parameters: species or system Saccharomyces cerevisiae
Summary of the method: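 Yeast enzyme at 0.1 units/ml in pH 6.8 potassium phosphate/MgCl2 buffer; substrate stock 6 mmol/L. Compound (sample solution 0.6 mg/ml in DMSO) mixed with buffer, water and substrate, held 5 min at 37 °C, then enzyme added; reaction 30 min at 37 °C, stopped with 0.4 mol/L glycine buffer pH 10; p-nitrophenol read at 410 nm. Deoxynojirimycin as reference inhibitor.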

Sequence of Cholinesterase (P06276 whole entry): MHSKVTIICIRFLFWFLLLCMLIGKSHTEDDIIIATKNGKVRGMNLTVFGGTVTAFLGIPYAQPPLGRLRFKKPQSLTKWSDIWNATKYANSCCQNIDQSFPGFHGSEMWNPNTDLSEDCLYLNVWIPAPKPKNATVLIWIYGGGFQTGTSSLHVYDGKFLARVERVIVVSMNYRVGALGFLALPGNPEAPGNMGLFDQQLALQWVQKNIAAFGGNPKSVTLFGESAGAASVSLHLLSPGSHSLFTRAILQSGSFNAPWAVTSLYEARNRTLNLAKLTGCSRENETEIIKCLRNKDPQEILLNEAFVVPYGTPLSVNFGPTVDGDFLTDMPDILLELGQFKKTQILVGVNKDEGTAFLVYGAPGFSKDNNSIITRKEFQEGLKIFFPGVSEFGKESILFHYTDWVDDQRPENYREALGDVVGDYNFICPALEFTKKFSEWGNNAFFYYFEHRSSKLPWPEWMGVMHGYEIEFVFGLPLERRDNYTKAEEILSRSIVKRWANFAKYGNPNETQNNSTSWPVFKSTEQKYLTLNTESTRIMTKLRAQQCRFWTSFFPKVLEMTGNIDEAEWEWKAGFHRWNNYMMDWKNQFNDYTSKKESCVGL

For COc1ccccc1/C=C/C(=O)c1ccccc1, the IC50 (Cholinesterase) was 27 µM.
With O=C(/C=C/c1ccc([N+](=O)[O-])cc1)c1ccccc1 the IC50 [1] was 3850 µM and the IC50 (Cholinesterase) was 32 µM.
With O=[N+]([O-])c1ccc(-n2cc(-c3ccccc3)nn2)cc1 the IC50 [1] was 235 µM and the IC50 (Cholinesterase) was 250 µM.
In the case of O=C(/C=C/c1ccccc1O)c1ccccc1, the IC50 (Cholinesterase) is reported as 105 µM.
Work on O=C(/C=C/c1ccccc1O)c1ccccc1O yielded an IC50 [1] of 49.4 µM and an IC50 (Cholinesterase) of 13 µM.
Compound Nc1ccc(C(=O)/C=C/c2ccccc2Br)cc1 has an IC50 (Cholinesterase) of 26 µM.
c1ccc(C2=Nc3ccccc3SC(c3ccccc3)C2)cc1 (stereo unspecified) gave an IC50 [1] of 33 µM.
Compound Oc1ccccc1C1=Nc2ccccc2SC(c2ccccc2)C1 (stereo unspecified) has an IC50 [1] of 12.8 µM and an IC50 (Cholinesterase) of 62 µM.
Compound Oc1ccccc1C1=Nc2ccccc2SC(c2ccc(Cl)cc2)C1 (stereo unspecified) has an IC50 [1] of 18 µM.
Oc1ccccc1C1=Nc2ccccc2SC(c2ccc(F)cc2)C1 (stereo unspecified) showed an IC50 [1] of 12 µM and an IC50 (Cholinesterase) of 14 µM.
Compound COc1ccc(C2CC(c3ccccc3O)=Nc3ccccc3S2)cc1 (stereo unspecified) has an IC50 [1] of 11.9 µM.
Cc1ccc(C2CC(c3ccccc3O)=Nc3ccccc3S2)cc1 (stereo unspecified) showed an IC50 [1] of 12 µM and an IC50 (Cholinesterase) of 14 µM.
Work on O=C(/C=C/c1ccc2c(c1)OCO2)c1ccccc1 yielded an IC50 [1] of 1870 µM.
O=C(/C=C/c1ccc2c(c1)OCO2)c1ccccc1O gave an IC50 [1] of 151 µM.
COc1cccc(/C=C/C(=O)c2ccccc2)c1 showed an IC50 [1] of 151 µM and an IC50 (Cholinesterase) of 32 µM.
For CCCCCCCCCCCCCCCCn1cc(C2(O)CCCCC2)nn1, the IC50 [1] was 1190 µM and the IC50 (Cholinesterase) was 500 µM.
For OC1(c2cn(-c3ccccc3Cl)nn2)CCCCC1, the IC50 [1] was 370 µM and the IC50 (Cholinesterase) was 430 µM.
O=[N+]([O-])c1cccc(-n2cc(C3(O)CCCCC3)nn2)c1 gave an IC50 [1] of 862 µM and an IC50 (Cholinesterase) of 585 µM.
Compound Clc1ccccc1-n1cc(-c2ccccc2)nn1 has an IC50 [1] of 57.2 µM and an IC50 (Cholinesterase) of 41.3 µM.
Work on Brc1ccc(-n2cc(-c3ccccc3)nn2)cc1 yielded an IC50 [1] of 409 µM and an IC50 (Cholinesterase) of 375 µM.
O=[N+]([O-])c1cccc(-n2cc(-c3ccccc3)nn2)c1 gave an IC50 [1] of 520 µM and an IC50 (Cholinesterase) of 499 µM.
Compound N#Cc1cc([N+](=O)[O-])ccc1-n1cc(C2(O)CCCCC2)nn1 has an IC50 [1] of 49.7 µM and an IC50 (Cholinesterase) of 42.4 µM.
Work on O=C(On1cc(C2(O)CCCCC2)nn1)c1ccccc1 yielded an IC50 [1] of 1090 µM and an IC50 (Cholinesterase) of 248 µM.
CCCCCCCCc1ccc(-n2cc(C3(O)CCCCC3)nn2)cc1 showed an IC50 [1] of 658 µM and an IC50 (Cholinesterase) of 43.6 µM.
In the case of OC1(c2cn(-c3ccc(Cl)cc3)nn2)CCCCC1, the IC50 [1] is reported as 1390 µM and the IC50 (Cholinesterase) is reported as 294 µM.
Work on COC(=O)Cc1ccc(-n2cc(C3(O)CCCCC3)nn2)cc1 yielded an IC50 [1] of 812 µM and an IC50 (Cholinesterase) of 568 µM.
In the case of O=[N+]([O-])c1ccc(-n2cc(C3(O)CCCCC3)nn2)cc1, the IC50 [1] is reported as 320 µM and the IC50 (Cholinesterase) is reported as 409 µM.
Cc1ccc(-n2cc(C3(O)CCCCC3)nn2)c(Cl)c1 gave an IC50 [1] of 366 µM and an IC50 (Cholinesterase) of 65.5 µM.
Compound CC(=O)c1cccc(-n2cc(C3(O)CCCCC3)nn2)c1 has an IC50 [1] of 320 µM and an IC50 (Cholinesterase) of 452 µM.
Work on OC1(c2cn(-c3cccc(Cl)c3)nn2)CCCCC1 yielded an IC50 [1] of 1390 µM and an IC50 (Cholinesterase) of 512 µM.
With OC1(c2cn(-c3ccc(Br)cc3)nn2)CCCCC1 the IC50 [1] was 325 µM and the IC50 (Cholinesterase) was 298 µM.
Work on COc1cccc(-n2cc(C3(O)CCCCC3)nn2)c1 yielded an IC50 [1] of 245 µM and an IC50 (Cholinesterase) of 83.3 µM.
In the case of CC(=O)c1cccc(-n2cc(-c3ccccc3)nn2)c1, the IC50 [1] is reported as 265 µM and the IC50 (Cholinesterase) is reported as 451 µM.
CC(=O)c1ccccc1-n1cc(-c2ccccc2)nn1 showed an IC50 [1] of 313 µM and an IC50 (Cholinesterase) of 295 µM.
For O=[N+]([O-])c1ccccc1-n1cc(C2(O)CCCCC2)nn1, the IC50 [1] was 1710 µM and the IC50 (Cholinesterase) was 333 µM.
Compound COC(=O)Cn1cc(C2(O)CCCCC2)nn1 has an IC50 [1] of 255 µM and an IC50 (Cholinesterase) of 362 µM.
Work on OC1(c2cn(-c3ccncc3)nn2)CCCCC1 yielded an IC50 [1] of 520 µM and an IC50 (Cholinesterase) of 385 µM.
Clc1ccc(-n2cc(-c3ccccc3)nn2)cc1 showed an IC50 [1] of 378 µM and an IC50 (Cholinesterase) of 555 µM.
For CCCCCCCCCCCCCCCCn1cc(-c2ccccc2)nn1, the IC50 [1] was 370 µM and the IC50 (Cholinesterase) was 454 µM.
Work on CC(=O)c1ccc(-n2cc(C3(O)CCCCC3)nn2)cc1 yielded an IC50 [1] of 1560 µM and an IC50 (Cholinesterase) of 450 µM.
For O=[N+]([O-])c1ccccc1-n1cc(-c2ccccc2)nn1, the IC50 [1] was 6760 µM.
Oc1ccc(C2=Nc3ccccc3SC(c3cccs3)C2)cc1 (stereo unspecified) gave an IC50 (Cholinesterase) of 3.97 µM.
Oc1ccc(C2=Nc3ccccc3SC(c3cccc(O)c3)C2)cc1 (stereo unspecified) gave an IC50 (Cholinesterase) of 4.7 µM.
In the case of c1ccc(C2=Nc3ccccc3SC(c3cccs3)C2)cc1 (stereo unspecified), the IC50 (Cholinesterase) is reported as 9.1 µM.
With Cc1ccc(C2CC(c3cccc(O)c3)=Nc3ccccc3S2)c(C)c1 (stereo unspecified) the IC50 (Cholinesterase) was 19.7 µM.
O=[N+]([O-])c1ccc(C2CC(c3ccccc3O)=Nc3ccccc3S2)cc1 (stereo unspecified) gave an IC50 (Cholinesterase) of 57 µM.
With CCSc1ccccc1-c1cnc(-c2ccsc2)[nH]1 the IC50 (Cholinesterase) was 0.1 µM.
COc1ccc(C(=O)/C=C/c2ccc(N)cc2)cc1 gave an IC50 [1] of 20.2 µM.
With COc1cccc(/C=C/C(=O)c2ccc(N)cc2)c1 the IC50 [1] was 93 µM.
Work on COc1cccc(/C=C/C(=O)c2ccccc2O)c1 yielded an IC50 [1] of 130 µM.
In the case of O=C(/C=C/c1ccccc1)c1ccccc1O [2'-HYDROXYCHALCONE], the IC50 [1] is reported as 15 µM and the IC50 (Cholinesterase) is reported as 84 µM.
Work on COc1ccc(/C=C/C(=O)c2ccccc2)cc1 [4-METHOXY CHALCONE] yielded an IC50 (Cholinesterase) of 42 µM.
Compound O=C(/C=C/c1ccccc1)c1ccccc1 [CHALCONE] has an IC50 (Cholinesterase) of 87 µM.
